Reference: PubChem BioAssay
Active and inactive are the calls of the source.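 The calls were made as follows, unless noted: active = viability at or below 10% of carrier control in both of two separate runs; inconclusive = viability at or below 10% in only one of the two runs; inactive = the rest.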

Key:
[1] = reduced viability of SK-BR-3 breast cancer cells – cell-based, 24 h, human, pilot screen (AID 572); conditions: SK-BR-3 viability, CellTiter-Glo luminescence, at 10 µM, stronger effect = lower value;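 also: compound exposure lasted between 18 and 24 h rather than exactly 24 h; 100% = carrier-treated control wells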
[2] = HUVEC growth inhibition – cell-based, human, primary screen (AID 575;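 active = viability at or below 30% in both replicate assays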;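 also: 100% = median of untreated cell wells with 0.1% DMSO on each plate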); conditions: HUVEC proliferation, CellTiter-Glo luminescence, 72 h; at 10 µM; stronger effect = lower value
Procedure, shortened: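 Material: primary human umbilical vein endothelial cells / Schedule: 72 h exposure, 37 °C, 5% CO2, 30 min RT equilibration / Signal: ATP-based CellTiter-Glo luminescent read / Read-out basis: percent of median DMSO-control luminescence / Control set: 32 DMSO-only cell-control wells (high), 32 MePR drug-control wells (low) per plate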

[3] = H69AR cell proliferation blockers – human, duplicate replicates, primary screen (AID 580;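 active = viability at or under a set limit in both replicates, limit being median viability minus 3 SD, cut at about 48% in these data, passing the limit was not always enough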;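 also: 100% = mean luminescence of untreated wells and 0% = no signal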); conditions: H69AR lung tumor cells viability, ATP luminescence, 72 h; at 10 µM; stronger effect = lower value
[4] = MRP1 drug-resistance reversers in H69AR cells – cell-based, doxorubicin co-treatment, pilot screen (AID 601;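 active = viability loss from added drug above about 55%, and viability with drug at most 40%, in both replicates, limit read from the data, passing the limit was not always enough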); conditions: CellTiter-Glo, 72 h, at 10 µM; for differential viability (reversal): stronger effect = higher value
[5] = yeast transport mutant growth inhibition pilot in 384-well plates, post-Golgi transport modulator project (AID 636; in the data active = inhibition above about 31%); conditions: absorbance 615 nm, about 18 h, stronger effect = higher value
[6] = growth suppression of yeast trafficking mutant, preliminary HTS, modulators of trafficking downstream of Golgi apparatus project, 1536-format plate, OD 615 nm (AID 637; in the data active = inhibition above about 30%); conditions: yeast transport mutant growth, absorbance 615 nm, 18 h; stronger effect = higher value
[7] = H69AR cells + 2 uM doxorubicin, measured here: viability with 2 uM doxorubicin, stronger effect = lower value
[8] = H69AR cells, compound alone cytotoxicity

| SMILES | viability [1] | viability [2] | viability [3] | differential viability (reversal) ([4]; H69AR cells + 2 uM doxorubicin) | viability [4, 7] [%] | viability [4, 8] [%] | inhibition [5] | inhibition [6] |
| --- | --- | --- | --- | --- | --- | --- | --- | --- |
| Cc1oc2c(c1C(=O)NCc1ccccc1)CCCC2 | 81% (inactive) | 97% (inactive) | 107% (inactive) | 8.32% (inactive) | 99 | 107 | -4.93% (inactive) | -1.64% (inactive) |
| CCCCc1nc(NCCN2CCOCC2)c(C#N)c2c1COC(C)(C)C2 | 76% (inactive) | 94.1% (inactive) | 91.6% (inactive) | 4.02% (inactive) | 87.5 | 91.6 | 5.48% (inactive) | 6.77% (inactive) |
| COC(=O)c1ccccc1NC(=O)C12CCC(C)(C(=O)O1)C2(C)C (stereo unspecified) | 84% (inactive) | 87.6% (inactive) | 90.5% (inactive) | 13.7% (inactive) | 76.8 | 90.5 | -6.58% (inactive) | 0% (inactive) |
| Cc1c(OCC(F)(F)F)ccnc1CS(=O)c1nc2ccccc2[nH]1 (stereo unspecified) | 99% (inactive) | 100% (inactive) | 93.8% (inactive) | 4.31% (inactive) | 89.5 | 93.8 | -1.69% (inactive) | 4.33% (inactive) |
| Cc1ccc(Cn2ccc(NC(=O)c3cc(-c4cccs4)on3)n2)cc1 | 96% (inactive) | 48.7% (inactive) | 82.9% (inactive) | 0.115% (inactive) | 82.8 | 82.9 | -2.6% (inactive) | -2.46% (inactive) |
| COC(=O)c1ccc2c(=O)n(CC3CCCO3)c(=S)[nH]c2c1 (stereo unspecified) | 84% (inactive) | 106% (inactive) | 86.2% (inactive) | 2.35% (inactive) | 83.9 | 86.2 | -8.36% (inactive) | 4.19% (inactive) |
| COCc1nnc(SCC(=O)NC(C)c2ccccc2)n1-c1ccccc1 (stereo unspecified) | 84% (inactive) | 101% (inactive) | 100% (inactive) | -5.31% (inactive) | 105 | 100 | -4.66% (inactive) | 1.27% (inactive) |
| CC1(C)CC(=O)CC(=Nc2ccc(C(=O)O)cc2)C1 | 92% (inactive) | 97.3% (inactive) | 87.7% (inactive) | -4.41% (inactive) | 92.1 | 87.7 | -3.64% (inactive) | -0.16% (inactive) |
| N#CC1=C(N)OC2=C(CCC/C2=C/c2ccoc2)C1c1ccoc1 (stereo unspecified) | 87% (inactive) | 99.1% (inactive) | 80.8% (inactive) | 2.94% (inactive) | 77.9 | 80.8 | -5.95% (inactive) | 0.18% (inactive) |
| Cc1ccc(OCCN2CCN(C(=O)CCC(=O)Nc3nnc(C)s3)CC2)cc1 | 88% (inactive) | 118% (inactive) | 88.6% (inactive) | -3.2% (inactive) | 91.8 | 88.6 | -7.03% (inactive) | 2.91% (inactive) |
| CCOc1nc(NCCC2=CCCCC2)nc(N2CCOCC2)n1 | 102% (inactive) | 95.8% (inactive) | 96.7% (inactive) | 14.6% (inactive) | 82.1 | 96.7 | -3.33% (inactive) | 1.64% (inactive) |
| COc1ccccc1N1CCN(C(=O)c2cc(-c3ccc(Cl)c(Cl)c3)on2)CC1 | 122% (inactive) | 70.4% (inactive) | 57.9% (inactive) | -6.66% (inactive) | 64.5 | 57.9 | -4.13% (inactive) | -1.82% (inactive) |
| CCc1cccc2c3c([nH]c12)C(CC)(CC(=O)O)OCC3 (stereo unspecified) | 113% (inactive) | 72% (inactive) | 100% (inactive) | 1.21% (inactive) | 99.1 | 100 | 1.56% (inactive) | 0.67% (inactive) |
| Nc1nnnn1NCc1cccc(OCc2ccccc2)c1 | 112% (inactive) | 88.8% (inactive) | 104% (inactive) | 15.4% (inactive) | 89 | 104 | -7.95% (inactive) | 3.71% (inactive) |
| Nn1c(SCC(=O)Nc2ccccc2)nnc1-c1cccnc1 | 78% (inactive) | 96.9% (inactive) | 88.1% (inactive) | 2.29% (inactive) | 85.8 | 88.1 | -8% (inactive) | 3.64% (inactive) |
| O=C(CSCc1cccs1)N1CCCC1 | 115% (inactive) | 93.6% (inactive) | 104% (inactive) | 13.8% (inactive) | 90.6 | 104 | -0.91% (inactive) | 5.41% (inactive) |
| COc1ccc(Cl)c(NC(=O)NCCN2CCN(c3ccccc3)CC2)c1 | 102% (inactive) | 107% (inactive) | 90.4% (inactive) | 8.35% (inactive) | 82 | 90.4 | -2% (inactive) | 1.27% (inactive) |
| O=C(NCc1ccco1)c1ccc2c(=O)n(CC3CCCO3)c(=S)[nH]c2c1 (stereo unspecified) | 94% (inactive) | 76% (inactive) | 94.4% (inactive) | 7.56% (inactive) | 86.9 | 94.4 | -2.73% (inactive) | -0.66% (inactive) |
| O=C1CC(c2ccccc2)NC(=O)N1 (stereo unspecified) | 78% (inactive) | 105% (inactive) | 98.8% (inactive) | 2.63% (inactive) | 96.1 | 98.8 | -7.26% (inactive) | -0.36% (inactive) |

| SMILES | viability [1] | viability [2] | viability [3] | differential viability (reversal) ([4]; H69AR cells + 2 uM doxorubicin) | viability [4, 7] [%] | viability [4, 8] [%] | inhibition [5] | inhibition [6] |
| --- | --- | --- | --- | --- | --- | --- | --- | --- |
| CCCN(CCC)C(=O)C(CCC(=O)O)NC(=O)c1ccccc1 (stereo unspecified) | 108% (inactive) | 94.9% (inactive) | 105% (inactive) | 9.32% (inactive) | 95.9 | 105 | -5.32% (inactive) | 2.33% (inactive) |
| CCOc1ccc(C2C(C#N)=C(N)Oc3cc(C)n(Cc4ccco4)c(=O)c32)cc1OC (stereo unspecified) | 99% (inactive) | 84.2% (inactive) | 76.7% (inactive) | -5.13% (inactive) | 81.9 | 76.7 | -0.41% (inactive) | -8.23% (inactive) |
| COc1cccc(NS(=O)(=O)c2ccc3[nH]cc(C(=O)NC4CC4)c(=O)c3c2)c1 | 101% (inactive) | 70.3% (inactive) | 70.1% (inactive) | -15.6% (inactive) | 85.7 | 70.1 | -1.04% (inactive) | 2.13% (inactive) |
| O=C(Nc1ccc(Cl)c(C(F)(F)F)c1)N1CCCC(O)C1 (stereo unspecified) | 98% (inactive) | 107% (inactive) | 105% (inactive) | 20.9% (inactive) | 83.6 | 105 | -0.78% (inactive) | -6.23% (inactive) |
| COC(=O)c1[nH]c(C)c(/C(O)=C2\C(=O)C(=O)N(CCN3CCOCC3)C2c2cccs2)c1C (stereo unspecified) | 105% (inactive) | 76.5% (inactive) | 17.3% (active) | -54.5% (inactive) | 71.8 | 17.3 | -2.3% (inactive) | 13.1% (inactive) |
| CCOC(=O)N1CCC(NC(=O)Cn2ncc3c4ccccc4n(C)c3c2=O)CC1 | 114% (inactive) | 116% (inactive) | 97.5% (inactive) | -7.6% (inactive) | 105 | 97.5 | -7.43% (inactive) | -3.27% (inactive) |
| Cc1ccc2c(c1)N(CC(=O)Nc1ccc3c(c1)OCCO3)C(=O)CO2 | 104% (inactive) | 103% (inactive) | 105% (inactive) | 10.7% (inactive) | 94.3 | 105 | -5% (inactive) | -4.73% (inactive) |
| CCOC(=O)C1CCCN(C(=O)c2sc3nc(-c4ccccc4)cn3c2C)C1 (stereo unspecified) | 112% (inactive) | 89.3% (inactive) | 84.9% (inactive) | 1.98% (inactive) | 82.9 | 84.9 | -1.3% (inactive) | 15.9% (inactive) |
| O=C(Nc1ccc(Br)c2cccnc12)c1ccc(Cn2cc(Cl)cn2)o1 | 156% (inactive) | 43% (inactive) | 87.4% (inactive) | 9.23% (inactive) | 78.2 | 87.4 | -1.56% (inactive) | -3.44% (inactive) |
| COCCOC(=O)C1=C(C)NC(C)=C(C(=O)OC(C)C)C1c1cccc([N+](=O)[O-])c1 (stereo unspecified) | 89% (inactive) | 65.2% (inactive) | 77.4% (inactive) | -19% (inactive) | 96.4 | 77.4 | 1.56% (inactive) | 16.2% (inactive) |
| Cc1c(NC(=O)Cn2nc(C(=O)O)c3ccccc3c2=O)c(=O)n(-c2ccccc2)n1C | 116% (inactive) | 102% (inactive) | 101% (inactive) | 0.425% (inactive) | 100 | 101 | 2.88% (inactive) | -6.45% (inactive) |
| CCc1nnc(NC(=O)CSc2nnc3ncccn23)s1 | 91% (inactive) | 108% (inactive) | 95.5% (inactive) | -3.16% (inactive) | 98.7 | 95.5 | -5.07% (inactive) | 3.27% (inactive) |
| Cc1cccc(NC(=O)c2ccc(S(=O)(=O)N(C)C)cc2)n1 | 112% (inactive) | 96.1% (inactive) | 94.2% (inactive) | 2.72% (inactive) | 91.4 | 94.2 | -0.8% (inactive) | 2.73% (inactive) |
| CC1=NS(=O)(=O)c2cc(Cl)ccc2N1 | 119% (inactive) | 89.4% (inactive) | 94.4% (inactive) | 7.28% (inactive) | 87.1 | 94.4 | -1.17% (inactive) | 4.67% (inactive) |
| O=C1CCC(C(=O)N(Cc2ccco2)C2(C(=O)NC3CCCC3)CCCCC2)N1 (stereo unspecified) | 94% (inactive) | 106% (inactive) | 87.7% (inactive) | -8.42% (inactive) | 96.1 | 87.7 | -7.81% (inactive) | -1.09% (inactive) |
| CCCCOc1ccc(S(=O)(=O)n2c(C)nc3ccccc32)cc1 | 138% (inactive) | 53.2% (inactive) | 87.1% (inactive) | -7.77% (inactive) | 94.8 | 87.1 | -3.38% (inactive) | 1.33% (inactive) |
| NS(=O)(=O)c1cc2c(cc1Cl)NC(CSCc1ccccc1)=NS2(=O)=O | 115% (inactive) | 89.2% (inactive) | 92.6% (inactive) | 2.97% (inactive) | 89.6 | 92.6 | -4.29% (inactive) | 0.67% (inactive) |
| COc1cc(C)c(Br)cc1S(=O)(=O)N1CCOCC1 | 84% (inactive) | 99.6% (inactive) | 100% (inactive) | 14.5% (inactive) | 86 | 100 | -5.48% (inactive) | -0.18% (inactive) |
